{"data": "Published values collected from several papers", "effect on": "cell growth or viability", "note": "Compare with care: the assays were run in different laboratories."}
{"SMILES": "Cc1ncsc1-c1ccc([C@H](CC(=O)NCCCCCCNC(=O)c2nc(N3CCc4cccc(C(=O)Nc5nc6ccccc6s5)c4C3)ccc2-c2cnn(CC34CC5CC(CC(C5)C3)C4)c2C)NC(=O)[C@@H]2C[C@@H](O)CN2C(=O)[C@@H](NC(=O)C2(C#N)CC2)C(C)(C)C)cc1", "cell line": "MOLT-4", "technique": "MTS", "time": "48 h", "IC50": "0.117 µM"}
{"SMILES": "CCOc1ccc2[nH]cc(C(=O)C(C#N)=Cc3cn(CC)c4ccccc34)c2c1", "cell line": "MIA PaCa-2", "technique": "MTT", "time": "48 h", "IC50": "5.8 µM"}
{"SMILES": "COc1ccc(C=NNC(=O)c2cc(-c3ccccc3)n(-c3ccc(S(N)(=O)=O)cc3)n2)cc1OC", "cell line": "PaCa-2", "technique": "fluorescence", "time": "48 h", "IC50": "20.5 µM"}
{"SMILES": "O=c1cc(OCc2cc(-c3ccccn3)no2)c2ccccc2o1", "cell line": "LN-229", "technique": "MTS", "time": "72 h", "IC50": "> 100 µM"}
{"SMILES": "C=C1C[C@@]23CC[C@H]4[C@@](C)(CCC[C@@]4(C)C(=O)O)[C@@H]2CC[C@@H]1C3", "cell line": "T47D", "technique": "MTT", "time": "75 h", "IC50": "150 µM"}
{"SMILES": "COC(=O)c1cc(C(C)=NNc2nc(-c3cccc4cc[nH]c34)cs2)ccc1O", "cell line": "T47D", "technique": "MTT", "time": "96 h", "IC50": "20.8 µM"}
{"SMILES": "O=C(CSc1nc2ccccc2s1)N/N=C/c1ccc(OCC(=O)Nc2ccc([N+](=O)[O-])cc2)cc1", "cell line": "MOLT-4", "technique": "MTS", "time": "72 h", "IC50": "> 100 µM"}
{"SMILES": "COc1ccc(Nc2ncnc3c2ncn3Cc2ccc(C(=O)NO)cc2)cc1", "cell line": "Jurkat", "technique": "MTT", "time": "72 h", "IC50": "0.7 µM"}
{"SMILES": "O=c1cc(OCc2cc(-c3ccc(Cl)cc3Cl)no2)c2ccccc2o1", "cell line": "LN-229", "technique": "MTS", "time": "72 h", "IC50": "> 100 µM"}
{"SMILES": "Cc1nc(Nc2ncc(C(=O)Nc3c(C)cccc3Cl)s2)cc(N2CC[C@H](O)C2)n1", "cell line": "SU-DHL-2", "technique": "ATP luminescence", "time": "72 h", "IC50": "> 10 µM"}
{"SMILES": "CCn1cc(C=C(C#N)C(=O)c2c[nH]c3ccc(OC)cc23)c2ccccc21", "cell line": "MIA PaCa-2", "technique": "MTT", "time": "48 h", "IC50": "15.5 µM"}
{"SMILES": "CC(=NNC(=O)c1cc(-c2ccccc2)n(-c2ccc(S(N)(=O)=O)cc2)n1)c1ccc(C)cc1", "cell line": "PaCa-2", "technique": "fluorescence", "time": "48 h", "IC50": "11.5 µM"}
{"SMILES": "COC[C@H](NC(=O)c1ccn(S(C)(=O)=O)c1)C(=O)Nc1nc(-c2cccc(N3C[C@@H](C)O[C@@H](C)C3)n2)cs1", "cell line": "LNCaP", "technique": "ATP luminescence", "time": "7 days", "IC50": "0.008 µM"}
{"SMILES": "CC(C)C(=O)Nc1ccc([N+](=O)[O-])c(C(F)(F)F)c1", "cell line": "LNCaP", "technique": "MTS", "time": "48 h", "IC50": "99.9 µM"}
{"SMILES": "COc1ccc2[nH]cc(C(=O)C(C#N)=Cc3cn(C)c4ccccc34)c2c1", "cell line": "MIA PaCa-2", "technique": "MTT", "time": "48 h", "IC50": "4.5 µM"}
{"SMILES": "CN(C)c1ccc(Nc2nc(-c3ccncc3)nc3c2CC(N)CC3)cc1 (stereo not drawn)", "cell line": "DU-145", "technique": "MTT", "IC50": "11.5 µM"}
{"SMILES": "NS(=O)(=O)c1ccc(-n2nc(C(=O)NN3C(=O)CCC3=O)cc2-c2ccccc2)cc1", "cell line": "PaCa-2", "technique": "fluorescence", "time": "48 h", "IC50": "27.4 µM"}
{"SMILES": "Cc1c(-c2ccc(N3CCc4cccc(C(=O)Nc5nc6ccccc6s5)c4C3)nc2C(=O)NCCOCCNc2cccc3c2C(=O)N(C2CCC(=O)NC2=O)C3=O)cnn1CC12CC3CC(CC(C3)C1)C2 (stereo not drawn)", "cell line": "MOLT-4", "technique": "MTS", "time": "48 h", "IC50": "0.0214 µM"}
{"SMILES": "COc1ccc(Nc2ncnc3c2ncn3Cc2ccc(C(=O)Nc3ccccc3N)cc2)cc1", "cell line": "Jurkat", "technique": "MTT", "time": "72 h", "IC50": "9.74 µM"}
{"SMILES": "Cc1ncsc1-c1ccc([C@H](C)NC(=O)[C@@H]2C[C@@H](O)CN2C(=O)[C@@H](NC(=O)CN2CCN(c3cc(-c4ccccc4O)nnc3N)CC2)C(C)(C)C)cc1", "cell line": "LNCaP", "technique": "ATP luminescence", "time": "7 days", "IC50": "0.0153 µM"}
{"SMILES": "COc1cccc2c1C(=O)c1c(O)c3c(c(O)c1C2=O)C[C@@](O)(C(=O)CO)C[C@@H]3O[C@H]1C[C@H](N)[C@H](O)[C@H](C)O1", "cell line": "Jurkat", "time": "96 h", "IC50": "0.0339 µM"}
{"SMILES": "COc1ccc(C=C(C#N)C(=O)c2c[nH]c3ccccc23)cc1OC", "cell line": "MIA PaCa-2", "technique": "MTT", "time": "48 h", "IC50": "37 µM"}
{"SMILES": "FC(F)(F)c1cc(OCc2cc(-c3ccccn3)no2)c2ccccc2n1", "cell line": "LN-229", "technique": "MTS", "time": "72 h", "IC50": "> 100 µM"}
{"SMILES": "O=C(NO)c1ccc(Cn2cnc3c(Nc4ccc(Br)cc4F)ncnc32)cc1", "cell line": "MOLT-4", "technique": "MTT", "time": "72 h", "IC50": "0.53 µM"}
{"SMILES": "Cc1nc2c(n1CCCN1CCCCC1)C(=O)c1ccccc1C2=O", "cell line": "MIA PaCa-2", "technique": "MTT", "IC50": "14.7 µM"}
{"SMILES": "O=C(CSc1nc2ccccc2s1)N/N=C/c1ccc(OCC(=O)Nc2cccc(Cl)c2)cc1", "cell line": "MOLT-4", "technique": "MTS", "time": "72 h", "IC50": "7.7 µM"}
{"SMILES": "Cc1ncsc1-c1ccc([C@H](C)NC(=O)[C@@H]2C[C@@H](O)CN2C(=O)[C@@H](NC(=O)CCCCCCCNC(=O)c2nc(N3CCc4cccc(C(=O)Nc5nc6ccccc6s5)c4C3)ccc2-c2cnn(CC34CC5CC(CC(C5)C3)C4)c2C)C(C)(C)C)cc1", "cell line": "MOLT-4", "technique": "MTS", "time": "48 h", "IC50": "0.065 µM"}
{"SMILES": "O=C(NO)c1ccc(Cn2cnc3c(Nc4cccc([N+](=O)[O-])c4)ncnc32)cc1", "cell line": "Jurkat", "technique": "MTT", "time": "72 h", "IC50": "0.89 µM"}
{"SMILES": "N/C(=N\\O)c1ccc(-c2cc(CNc3cccc4cccnc34)on2)cc1", "cell line": "LN-229", "technique": "MTS", "time": "72 h", "IC50": "15.6 µM"}
{"SMILES": "Cc1c(-c2ccc(N3CCc4cccc(C(=O)Nc5nc6ccccc6s5)c4C3)nc2C(=O)O)cnn1CC12CC3CC(C1)CC(C(=O)NCCCCCCCCNc1cccc4c1C(=O)N(C1CCC(=O)NC1=O)C4=O)(C3)C2 (stereo not drawn)", "cell line": "MOLT-4", "technique": "MTS", "time": "48 h", "IC50": "0.0041 µM"}
{"SMILES": "FC(F)(F)c1ccc(-c2cc(CNc3cccc4cccnc34)on2)cc1", "cell line": "LN-229", "technique": "MTS", "time": "72 h", "IC50": "51.8 µM"}
{"SMILES": "COc1cc(C=NNC(=O)c2cc(-c3ccccc3)n(-c3ccc(S(N)(=O)=O)cc3)n2)cc(OC)c1OC", "cell line": "PaCa-2", "technique": "fluorescence", "time": "48 h", "IC50": "22 µM"}
{"SMILES": "Nc1cccc2c1C(=O)N(C1CCC(=O)NC1=O)C2=O (stereo not drawn)", "cell line": "SU-DHL-2", "technique": "CCK-8", "time": "7 days", "IC50": "1.5 µM"}
{"SMILES": "Nc1ccccc1NC(=O)c1ccc(Cn2cnc3c(Nc4ccc(Cl)cc4)ncnc32)cc1", "cell line": "Jurkat", "technique": "MTT", "time": "72 h", "IC50": "13.5 µM"}
{"SMILES": "Cc1ncsc1-c1ccc([C@H](C)NC(=O)[C@H]2C[C@H](O)CN2C(=O)[C@@H](NC(=O)CCCCCCCS(=O)(=O)NC(=O)c2nc(N3CCc4cccc(C(=O)Nc5nc6ccccc6s5)c4C3)ccc2-c2cnn(CC34CC5CC(CC(C5)C3)C4)c2C)C(C)(C)C)cc1", "cell line": "human Platelet", "technique": "MTS", "time": "48 h", "IC50": "0.931 µM"}
{"SMILES": "CC(=NNC(=O)c1cc(-c2ccccc2)n(-c2ccc(S(N)(=O)=O)cc2)n1)c1ccc(Br)cc1", "cell line": "PaCa-2", "technique": "fluorescence", "time": "48 h", "IC50": "31.5 µM"}
{"SMILES": "O=c1cc(OCc2cc(-c3ccccc3)no2)c2ccccc2o1", "cell line": "LN-229", "technique": "MTS", "time": "72 h", "IC50": "> 100 µM"}
{"SMILES": "Cc1c(-c2ccc(N3CCc4cccc(C(=O)Nc5nc6ccccc6s5)c4C3)nc2C(=O)NCCCCCCCCNc2cccc3c2C(=O)N(C2CCC(=O)NC2=O)C3=O)cnn1CC12CC3CC(CC(C3)C1)C2 (stereo not drawn)", "cell line": "MOLT-4", "technique": "MTS", "time": "48 h", "IC50": "> 2 µM"}
{"SMILES": "O=C(CSc1nc2ccccc2s1)N/N=C/c1ccc(OCC(=O)Nc2ccc(Br)cc2)cc1", "cell line": "LN-229", "technique": "MTS", "time": "72 h", "IC50": "27.8 µM"}
{"SMILES": "CCCOc1ccc2[nH]cc(C(=O)C(C#N)=Cc3cn(C)c4ccccc34)c2c1", "cell line": "MIA PaCa-2", "technique": "MTT", "time": "48 h", "IC50": "28.9 µM"}
{"SMILES": "NS(=O)(=O)c1ccc(-n2nc(C(=O)NN3C(=O)c4ccccc4C3=O)cc2-c2ccccc2)cc1", "cell line": "PaCa-2", "technique": "fluorescence", "time": "48 h", "IC50": "35.4 µM"}
{"SMILES": "c1ccc(-c2cc(CNc3cccc4cccnc34)on2)nc1", "cell line": "LN-229", "technique": "MTS", "time": "72 h", "IC50": "22.8 µM"}
{"SMILES": "CCn1cc(C=C(C#N)C(=O)c2c[nH]c3cc(OC)c(OC)cc23)c2ccccc21", "cell line": "MIA PaCa-2", "technique": "MTT", "time": "48 h", "IC50": "13 µM"}
{"SMILES": "O=C(CSc1nc2ccccc2s1)N/N=C/c1ccc(OCC(=O)Nc2cccc([N+](=O)[O-])c2)cc1", "cell line": "MOLT-4", "technique": "MTS", "time": "72 h", "IC50": "15.3 µM"}
{"SMILES": "Cc1ncsc1-c1ccc([C@H](C)NC(=O)[C@@H]2C[C@@H](O)CN2C(=O)[C@@H](NC(=O)CCCCCCCCCS(=O)(=O)NC(=O)c2nc(N3CCc4cccc(C(=O)Nc5nc6ccccc6s5)c4C3)ccc2-c2cnn(CC34CC5CC(CC(C5)C3)C4)c2C)C(C)(C)C)cc1", "cell line": "MOLT-4", "technique": "MTS", "time": "48 h", "IC50": "0.0119 µM"}
{"SMILES": "N#Cc1ccc(-c2cc(COc3cc(C(F)(F)F)nc4ccccc34)on2)cc1", "cell line": "LN-229", "technique": "MTS", "time": "72 h", "IC50": "23.9 µM"}
{"SMILES": "Nc1ccccc1NC(=O)c1ccc(Cn2cnc3c(Nc4ccc(Br)cc4F)ncnc32)cc1", "cell line": "Jurkat", "technique": "MTT", "time": "72 h", "IC50": "4.73 µM"}
{"SMILES": "Cc1c(-c2ccc(N3CCc4cccc(C(=O)Nc5nc6ccccc6s5)c4C3)nc2C(=O)O)cnn1CC12CC3CC(C1)CC(C(=O)NCCOCCNc1cccc4c1C(=O)N(C1CCC(=O)NC1=O)C4=O)(C3)C2 (stereo not drawn)", "cell line": "MOLT-4", "technique": "MTS", "time": "48 h", "IC50": "0.0516 µM"}
